Measurements from ChEMBL document CHEMBL1914423, “New imidazo[2,1-b]thiazole derivatives: synthesis, in vitro anticancer evaluation, and in silico studies” (Eur J Med Chem, 2011).

Test system: SF-295
Test: Anticancer activity against human SF295 cells assessed as cell growth at 10^-5 M after 48 hrs by SRB assay
Assay type: functional
Settings: SF-295, 48 h, read-out: Activity

Structure (SMILES) | growth at 10 µM
COc1cccc(-c2nc3sccn3c2-c2ccnc(NCCNC(=O)c3ccccc3O)n2)c1 | 101%

Test system: SK-MEL-28
Test: Anticancer activity against human SK-MEL-28 cells assessed as cell growth at 10^-5 M after 48 hrs by SRB assay
Assay type: functional
Settings: SK-MEL-28, 48 h, read-out: Activity

Structure (SMILES) | growth at 10 µM
COc1cccc(-c2nc3sccn3c2-c2ccnc(NCCNC(=O)c3ccccc3O)n2)c1 | 77.1%

Test system: MDA-MB-468
Test: Anticancer activity against human MDA-MB-468 cells assessed as cell growth at 10^-5 M after 48 hrs by SRB assay
Assay type: functional
Settings: MDA-MB-468, 48 h, read-out: Activity

Structure (SMILES) | growth at 10 µM
COc1cccc(-c2nc3sccn3c2-c2ccnc(NCCNC(=O)c3ccccc3O)n2)c1 | 102%

Test system: IGROV-1
Test: Anticancer activity against human IGROV1 cells assessed as cell growth at 10^-5 M after 48 hrs by SRB assay
Assay type: functional
Settings: IGROV-1, 48 h, read-out: Activity
Method in brief: (§1)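 NCI-60 single-dose screen at one concentration. Cells grown in RPMI 1640 with 5% FBS and 2 mM L-glutamine, plated at 5000–40,000 cells/well, and pre-incubated 24 h at 37 °C in 5% CO2 before DMSO-dissolved drug was added. Cells fixed with TCA, SRB-stained, absorbance read at 515 nm. Percent growth calculated against time-zero and untreated control plates.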

Structure (SMILES) | growth at 10 µM
COc1cccc(-c2nc3sccn3c2-c2ccnc(NCCNC(=O)c3ccccc3O)n2)c1 | 60.9%

Test system: NCI-H460
Test: Anticancer activity against human NCI-H460 cells assessed as cell growth at 10^-5 M after 48 hrs by SRB assay
Assay type: functional
Settings: NCI-H460, 48 h, read-out: Activity

Structure (SMILES) | growth at 10 µM
COc1cccc(-c2nc3sccn3c2-c2ccnc(NCCNC(=O)c3ccccc3O)n2)c1 | 92.1%

Test system: SR
Test: Anticancer activity against human SR cells assessed as cell growth at 10^-5 M after 48 hrs by SRB assay
Assay type: functional
Settings: read-out: Activity
Method in brief: (§2)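 NCI-60 single-dose screen: cells in RPMI 1640 with 5% FBS and 2 mM L-glutamine, plated at 5000–40,000 cells/well by doubling time, and preincubated 24 h at 37 °C. Compound given at one concentration from DMSO stock. Cells TCA-fixed and SRB-stained, absorbance at 515 nm. Percent growth relative to time-zero and untreated controls; inhibition % = 100 − growth %.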

Structure (SMILES) | growth at 10 µM
COc1cccc(-c2nc3sccn3c2-c2ccnc(NCCNC(=O)c3ccccc3O)n2)c1 | 95%

Test system: RXF 393
Test: Anticancer activity against human RXF393 cells assessed as cell growth at 10^-5 M after 48 hrs by SRB assay
Assay type: functional
Settings: RXF 393, 48 h, read-out: Activity

Structure (SMILES) | growth at 10 µM
COc1cccc(-c2nc3sccn3c2-c2ccnc(NCCNC(=O)c3ccccc3O)n2)c1 | 78.9%

Test system: K562
Test: Anticancer activity against human K562 cells assessed as cell growth at 10^-5 M after 48 hrs by SRB assay
Assay type: functional
Settings: K562, 48 h, read-out: Activity
Method in brief: as §1

Structure (SMILES) | growth at 10 µM
COc1cccc(-c2nc3sccn3c2-c2ccnc(NCCNC(=O)c3ccccc3O)n2)c1 | 59.4%

Test system: SK-MEL-5
Test: Anticancer activity against human SK-MEL-5 cells assessed as cell growth at 10^-5 M after 48 hrs by SRB assay
Assay type: functional
Settings: SK-MEL-5, 48 h, read-out: Activity

Structure (SMILES) | growth at 10 µM
COc1cccc(-c2nc3sccn3c2-c2ccnc(NCCNC(=O)c3ccccc3O)n2)c1 | 48.6%

Test system: NCI/ADR-RES
Test: Anticancer activity against human NCI/ADR-RES cells assessed as cell growth at 10^-5 M after 48 hrs by SRB assay
Assay type: functional
Settings: read-out: Activity

Structure (SMILES) | growth at 10 µM
COc1cccc(-c2nc3sccn3c2-c2ccnc(NCCNC(=O)c3ccccc3O)n2)c1 | 54.6%

Test system: UACC-257
Test: Anticancer activity against human UACC257 cells assessed as cell growth at 10^-5 M after 48 hrs by SRB assay
Assay type: functional
Settings: UACC-257, 48 h, read-out: Activity
Method in brief: as §2

Structure (SMILES) | growth at 10 µM
COc1cccc(-c2nc3sccn3c2-c2ccnc(NCCNC(=O)c3ccccc3O)n2)c1 | 78.7%

Test system: SN12C
Test: Anticancer activity against human SN12C cells assessed as cell growth at 10^-5 M after 48 hrs by SRB assay
Assay type: functional
Settings: read-out: Activity

Structure (SMILES) | growth at 10 µM
COc1cccc(-c2nc3sccn3c2-c2ccnc(NCCNC(=O)c3ccccc3O)n2)c1 | 86%

Test system: HCC 2998
Test: Anticancer activity against human HCC2998 cells assessed as cell growth at 10^-5 M after 48 hrs by SRB assay
Assay type: functional
Settings: HCC 2998, 48 h, read-out: Activity
Method in brief: as §1

Structure (SMILES) | growth at 10 µM
COc1cccc(-c2nc3sccn3c2-c2ccnc(NCCNC(=O)c3ccccc3O)n2)c1 | 113%

Test system: A549
Test: Anticancer activity against human A549 cells assessed as cell growth at 10^-5 M after 48 hrs by SRB assay
Assay type: functional
Settings: A549, 48 h, read-out: Activity
Method in brief: as §1

Structure (SMILES) | growth at 10 µM
COc1cccc(-c2nc3sccn3c2-c2ccnc(NCCNC(=O)c3ccccc3O)n2)c1 | 82.5%

Test system: HL-60(TB)
Test: Anticancer activity against human HL-60(TB) cells assessed as cell growth at 10^-5 M after 48 hrs by SRB assay
Assay type: functional
Settings: HL-60, 48 h, read-out: Activity
Method in brief: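 NCI-60 single-dose screen. Cells in RPMI 1640 with 5% FBS and 2 mM L-glutamine were plated at 5000–40,000 cells/well and preincubated 24 h at 37 °C before one compound concentration. Time-zero plates were TCA-fixed at drug addition. For suspension cells, settled cells were fixed with cold TCA, then SRB-stained and read at 515 nm. Percent growth was calculated from time-zero, control and treated absorbances.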

Structure (SMILES) | growth at 10 µM
COc1cccc(-c2nc3sccn3c2-c2ccnc(NCCNC(=O)c3ccccc3O)n2)c1 | 99.5%

Test system: PC-3
Test: Anticancer activity against human PC3 cells assessed as cell growth at 10^-5 M after 48 hrs by SRB assay
Assay type: functional
Settings: PC-3, 48 h, read-out: Activity

Structure (SMILES) | growth at 10 µM
COc1cccc(-c2nc3sccn3c2-c2ccnc(NCCNC(=O)c3ccccc3O)n2)c1 | 62.8%

Test system: MOLT-4
Test: Anticancer activity against human MOLT4 cells assessed as cell growth at 10^-5 M after 48 hrs by SRB assay
Assay type: functional
Settings: MOLT-4, 48 h, read-out: Activity

Structure (SMILES) | growth at 10 µM
COc1cccc(-c2nc3sccn3c2-c2ccnc(NCCNC(=O)c3ccccc3O)n2)c1 | 59.1%

Test system: UACC-62
Test: Anticancer activity against human UACC62 cells assessed as cell growth at 10^-5 M after 48 hrs by SRB assay
Assay type: functional
Settings: UACC-62, 48 h, read-out: Activity
Method in brief: as §2

Structure (SMILES) | growth at 10 µM
COc1cccc(-c2nc3sccn3c2-c2ccnc(NCCNC(=O)c3ccccc3O)n2)c1 | 36.8%

Test system: COLO 205
Test: Anticancer activity against human COLO205 cells assessed as cell growth at 10^-5 M after 48 hrs by SRB assay
Assay type: functional
Settings: COLO 205, 48 h, read-out: Activity
Method in brief: as §1

Structure (SMILES) | growth at 10 µM
COc1cccc(-c2nc3sccn3c2-c2ccnc(NCCNC(=O)c3ccccc3O)n2)c1 | 107%

Test system: MDA-MB-435
Test: Anticancer activity against human MDA-MB-435 cells assessed as cell growth at 10^-5 M after 48 hrs by SRB assay
Assay type: functional
Settings: MDA-MB-435, 48 h, read-out: Activity

Structure (SMILES) | growth at 10 µM
COc1cccc(-c2nc3sccn3c2-c2ccnc(NCCNC(=O)c3ccccc3O)n2)c1 | 54.3%

Test system: CAKI-1
Test: Anticancer activity against human Caki1 cells assessed as cell growth at 10^-5 M after 48 hrs by SRB assay
Assay type: functional
Settings: CAKI-1, 48 h, read-out: Activity
Method in brief: as §1

Structure (SMILES) | growth at 10 µM
COc1cccc(-c2nc3sccn3c2-c2ccnc(NCCNC(=O)c3ccccc3O)n2)c1 | 68.8%

Test system: not listed separately
Test: Antiproliferative activity against human A375P cells after 48 hrs by MTT assay
Assay type: functional, cell-based
Settings: not given
Method in brief: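 A375P cells in DMEM with 10% FBS at 37 °C, 5% CO2. Seeded at 5×10³ cells/well, held 24 h, then treated with 12-point 3-fold serial dilutions for 48 h. Viability by MTT reduction. IC50 values are means of triplicate experiments.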

Structure (SMILES) | IC50
COc1cccc(-c2nc3sccn3c2-c2ccnc(NCCNC(=O)c3ccccc3O)n2)c1 | 7.5 µM

Test system: SW-620
Test: Anticancer activity against human SW620 cells assessed as cell growth at 10^-5 M after 48 hrs by SRB assay
Assay type: functional
Settings: SW-620, 48 h, read-out: Activity
Method in brief: as §2

Structure (SMILES) | growth at 10 µM
COc1cccc(-c2nc3sccn3c2-c2ccnc(NCCNC(=O)c3ccccc3O)n2)c1 | 119%

Test system: M14
Test: Anticancer activity against human M14 cells assessed as cell growth at 10^-5 M after 48 hrs by SRB assay
Assay type: functional
Settings: M14, 48 h, read-out: Activity
Method in brief: as §1

Structure (SMILES) | growth at 10 µM
COc1cccc(-c2nc3sccn3c2-c2ccnc(NCCNC(=O)c3ccccc3O)n2)c1 | 46.9%

Test system: SNB-19
Test: Anticancer activity against human SNB19 cells assessed as cell growth at 10^-5 M after 48 hrs by SRB assay
Assay type: functional
Settings: SNB-19, 48 h, read-out: Activity

Structure (SMILES) | growth at 10 µM
COc1cccc(-c2nc3sccn3c2-c2ccnc(NCCNC(=O)c3ccccc3O)n2)c1 | 118%

Test system: OVCAR-4
Test: Anticancer activity against human OVCAR4 cells assessed as cell growth at 10^-5 M after 48 hrs by SRB assay
Assay type: functional
Settings: OVCAR-4, 48 h, read-out: Activity

Structure (SMILES) | growth at 10 µM
COc1cccc(-c2nc3sccn3c2-c2ccnc(NCCNC(=O)c3ccccc3O)n2)c1 | 116%
